Experimental data taken from PubChem BioAssay.
Active and inactive are the calls of the source.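 Rule for the calls, unless noted: active = fluorescence slope higher than the sample average by over 3 SD (cut at about -0.22 in these data, passing the limit was not always enough); inactive = the rest.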

Columns and labels:
[1] = inhibitors of TNFa-induced NFkB p65 translocation, primary screen, imaging, HUVEC, MLSMR starter and 10KST1 sets (AID 438;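 active = inhibition above 20% together with a positive visual image hit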;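 note: compound added about 3h40 before a 20 min TNFalpha stimulation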;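 for inhibition: signal is the nuclear over cytoplasmic p65 intensity ratio per well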); conditions: HUVEC TNFa-induced p65 nuclear translocation; cell count: measured here: nuclei count (cytotoxicity indicator), at 2.08 µM; inhibition: at 2 µM, stronger effect = higher value, 0% TNFa-plus-vehicle, 100% no-TNFa wells
[2] = reduction of polyQ htt aggregates in cells – imaging, exon1htt(103Q)mCFP cells, high-content imaging, primary screen (AID 483;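 active = visual image review flags a hit and inhibition of aggregation exceeds 20%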;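 note: compound exposure lasted 3 days before fixation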;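 for nuclei count: percent of the per-plate median nuclei count of sample wells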); conditions: exon1htt(103Q)mCFP cell line, aggregate imaging, at 2 µM; inhibition of aggregation: stronger effect = higher value; nuclei count: measured here: cell count, toxicity
[3] = endothelial E-selectin expression blockers – imaging, HUVEC, immunofluorescence, MLSMR starter and 10KST1 sets, primary screen (AID 487;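 active = visually confirmed hit in the image check and inhibition above 20%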;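 for inhibition: signal is fraction of cell area covered by stained E-selectin grains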;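 for nuclei count: 100% = median nuclei count of all wells on the same plate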); conditions: HUVEC TNFalpha-induced E-selectin immunofluorescence imaging, at 2 µM; inhibition: stronger effect = higher value; nuclei count: measured here: cell number, toxicity
[4] = target: Voltage-gated potassium channel subunit beta-2 (Rattus norvegicus) (UniProt P62483); experiment: inhibitors of rat Kvbeta2 reductase activity – biochemical, NADPH fluorescence, primary screen (AID 622); conditions: recombinant KvBeta, 4-cyanobenzaldehyde reduction, at 10 µM, stronger effect = higher value;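 note: slope of raw intensity against log time taken from 70 to 1610 s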
[5] = target: Voltage-gated potassium channel subunit beta-2 (Rattus norvegicus) (UniProt P62483); experiment: enhancers of rat Kvbeta2 NADPH turnover – biochemical, NADPH fluorescence, primary screen (AID 623;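 active = NADPH fluorescence slope more negative than the mean of all samples by about 3 SD, 99.7% confidence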;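 note: fluorescence intensity change per second fitted from 20 to 320 s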); conditions: Recombinant KvBeta, NADPH fluorescence decrease slope, 10 min; at 10 µM; stronger effect = lower value
[6] = target: Alpha-2C adrenergic receptor (Homo sapiens) (UniProt P18825); experiment: compounds altering alpha2C-coupled GIRK flux – cell-based, HEK293 alpha2C/GIRK1/2, thallium flux, primary screen (AID 624;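 active = fluorescence slope after compound addition differing from the mean of all screened samples at 99.7% confidence, in either direction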;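 note: slope of fluorescence ratio to pre-addition baseline per second over 15 to 24 s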); conditions: thallium flux BTC fluorescence, at 10 µM, actives lie on both sides
[7] = blockers of RIG-like receptor reporter activation – cell-based, Sendai virus stimulus, luciferase, 10K MLSCN set, TLR/RLR signaling modifier project, primary screen (AID 602276;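 active = inhibition at or above 50% at 10 µM; inactive = inhibition below 50%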;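 note: firefly luciferase from ISG56 promoter only with Renilla not read in this screen; 0% = Sendai virus plus DMSO and 100% = medium plus DMSO without virus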); conditions: HEK293 RL24 IRF3 luciferase reporter, at 10 µM, stronger effect = higher value
[8] = TLR3 IRF3 reporter activation blockers – cell-based, poly I:C stimulus, luciferase, 10K MLSCN set, primary screen (AID 602277;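 active = inhibition of the reporter signal at or above 50%; inactive = inhibition below 50%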); conditions: HEK293-TLR3 RL24 IRF3 luciferase reporter, at 10 µM, stronger effect = higher value
[9] = inhibitors of larval lipid processing in zebrafish, primary screen, whole organism, PED6 fluorescence, gall bladder and intestine (AID 686;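 active = a full or partial loss of lipid-probe fluorescence in the fish gall bladder, intestine or both, judged by eye; inactive = no fluorescence loss, or compound toxic to the fish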;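 note: larvae 5 to 7 days old with five fish per well; signal comes from phospholipase A2 cleavage of quenched PED6 carried via bile; overnight exposure to compound and PED6 before scoring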); conditions: Zebrafish larvae PED6 lipid processing, fluorescence scoring; screened at 20 µM (by protocol)
Summary of the method: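 system = live zebrafish larvae aged 5-7 days, whole organism | probe or stimulus = ingested quenched lipid PED6 at 100 nM | doses = 20 µM single dose | timing = overnight exposure | detection = fluorescence microscopy with visual scoring of gall bladder and intestine | read-out = visual per-well fluorescence inhibition score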

Sequence of Alpha-2C adrenergic receptor (Homo sapiens) (P18825 whole entry, looked up): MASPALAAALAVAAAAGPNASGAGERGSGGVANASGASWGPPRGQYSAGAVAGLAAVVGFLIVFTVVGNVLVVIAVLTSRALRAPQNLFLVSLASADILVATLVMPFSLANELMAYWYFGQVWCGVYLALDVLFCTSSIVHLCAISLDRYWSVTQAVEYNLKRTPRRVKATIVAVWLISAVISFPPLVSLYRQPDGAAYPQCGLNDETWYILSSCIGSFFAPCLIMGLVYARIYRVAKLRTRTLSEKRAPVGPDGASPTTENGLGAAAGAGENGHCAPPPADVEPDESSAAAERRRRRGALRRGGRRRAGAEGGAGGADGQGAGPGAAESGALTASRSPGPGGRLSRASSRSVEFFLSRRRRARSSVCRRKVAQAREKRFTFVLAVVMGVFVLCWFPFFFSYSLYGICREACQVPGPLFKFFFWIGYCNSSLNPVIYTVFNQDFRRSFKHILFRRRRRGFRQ
Sequence of Voltage-gated potassium channel subunit beta-2 (Rattus norvegicus) (P62483 whole entry, looked up): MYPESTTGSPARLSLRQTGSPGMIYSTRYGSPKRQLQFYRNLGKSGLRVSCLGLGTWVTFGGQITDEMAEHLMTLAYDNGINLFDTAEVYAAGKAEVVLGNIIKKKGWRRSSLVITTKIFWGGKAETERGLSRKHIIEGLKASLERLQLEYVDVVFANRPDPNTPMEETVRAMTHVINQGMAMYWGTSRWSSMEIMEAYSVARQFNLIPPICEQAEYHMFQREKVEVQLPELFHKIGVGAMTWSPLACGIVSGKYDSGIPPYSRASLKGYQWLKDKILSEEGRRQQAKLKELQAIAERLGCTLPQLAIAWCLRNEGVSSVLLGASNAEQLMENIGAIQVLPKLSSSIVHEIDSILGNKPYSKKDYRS

Structure (SMILES)	cell count [1]	inhibition [1]	inhibition of aggregation [2]	nuclei count [2]	inhibition [3]	nuclei count [3]	fluorescence slope [4]	NADPH fluorescence slope [5]	slope [6]	inhibition [7]	inhibition [8]	outcome [9]
CC(Oc1ccccc1)C(=O)NC1CCN(Cc2ccccc2)CC1 (stereo not given)	705	-5.2% (inactive)	2.1% (inactive)	108%	0.4% (inactive)	103%	-0.418 (inactive)	-1.8e-05 (inactive)	0.00578 (inactive)	11.2% (inactive)	21.3% (inactive)	–
CCn1c(SCC(=O)N2c3ccccc3CCc3ccccc32)nc2c1c(=O)n(C)c(=O)n2C	706	-3.2% (inactive)	25.6% (inactive)	80.2%	-2.5% (inactive)	131%	-0.516 (inactive)	-8.1e-05 (inactive)	0.0052 (inactive)	5.5% (inactive)	16.2% (inactive)	–
CC(=O)c1ccc(N2CCN(C(=O)c3cc(C)on3)CC2)cc1	319	0% (inactive)	18.7% (inactive)	102%	40.6% (inactive)	80.7%	-0.465 (inactive)	-4.5e-05 (inactive)	0.00513 (inactive)	2.68% (inactive)	-0.354% (inactive)	inactive
C=CCN(CC=C)C(=O)Nc1cc(Cl)ccc1OC	373	0.5% (inactive)	-7.2% (inactive)	103%	-87.7% (inactive)	111%	-0.402 (inactive)	-3.2e-05 (inactive)	0.0044 (inactive)	4.56% (inactive)	-3.97% (inactive)	inactive
O=C(c1cccc2c1C(=O)N(Cc1cccnc1)C2)N1CCN(c2ccccc2)CC1	941	9.3% (inactive)	-5.7% (inactive)	103%	-104% (inactive)	135%	-0.365 (inactive)	-6e-05 (inactive)	0.00499 (inactive)	13.7% (inactive)	9.9% (inactive)	inactive
CCC(c1nnc(SCC(=O)Nc2ccc(C(=O)Nc3ccccc3OC)cc2)o1)N(C)C (stereo not given)	464	2.9% (inactive)	-11.7% (inactive)	102%	-70.6% (inactive)	90.3%	-0.442 (inactive)	-7.1e-06 (inactive)	0.00416 (inactive)	-5.51% (inactive)	98.3% (active)	inactive
Cc1ccc(S(=O)(=O)N2CCN(c3nc(C)nc4sc(C)c(C)c34)CC2)cc1	345	10.5% (inactive)	-6.6% (inactive)	110%	-191% (inactive)	108%	-0.387 (inactive)	-5.6e-05 (inactive)	0.0062 (inactive)	5.42% (inactive)	4.33% (inactive)	inactive
Cc1cc(C(=O)COc2cccc3cccnc23)c(C)n1C	703	1.8% (inactive)	-22.3% (inactive)	107%	-154% (inactive)	117%	-0.327 (inactive)	-1.7e-05 (inactive)	0.00438 (inactive)	-44.6% (inactive)	-68% (inactive)	inactive
COc1ccc(S(=O)(=O)N2CCN(S(=O)(=O)c3ccc4c(c3)OCCO4)CC2)cc1C	377	4% (inactive)	-8.3% (inactive)	114%	15.9% (inactive)	85%	-0.223 (inactive)	-5.5e-05 (inactive)	0.00641 (inactive)	16.8% (inactive)	26.6% (inactive)	inactive
Cc1ccc(C)c2[nH]c(=O)c(CCNC(=O)c3ccc(Br)o3)cc12	327	-9.8% (inactive)	14.1% (inactive)	87%	23.8% (inactive)	97.7%	-0.481 (inactive)	-0.000268 (inactive)	0.00492 (inactive)	-1.8% (inactive)	-1.41% (inactive)	–
O=C(Nc1ccon1)c1cccc(S(=O)(=O)N2CCCC2)c1	307	-2.7% (inactive)	21% (inactive)	86.7%	-11.9% (inactive)	102%	-0.374 (inactive)	-1.7e-05 (inactive)	0.00556 (inactive)	13.5% (inactive)	13.6% (inactive)	inactive
O=C(CSc1nnc(-c2ccco2)n1CC1CCCO1)NC1CCCC1 (stereo not given)	336	-6.2% (inactive)	10.7% (inactive)	101%	-15.3% (inactive)	121%	-0.361 (inactive)	-5.1e-05 (inactive)	0.00445 (inactive)	7.82% (inactive)	4.4% (inactive)	inactive
CC(C)(C)NC(=O)C(Cc1ccccc1)NS(=O)(=O)c1cccc2nsnc12 (stereo not given)	721	-19.8% (inactive)	-37.6% (inactive)	113%	-49.9% (inactive)	112%	-0.413 (inactive)	1.1e-05 (inactive)	0.00438 (inactive)	3.22% (inactive)	8.45% (inactive)	inactive
COc1ccc(CCNc2oc(Cc3cccc4ccccc34)nc2C#N)cc1OC	718	13.9% (inactive)	8.4% (inactive)	81.2%	24.2% (inactive)	88.7%	-0.396 (inactive)	-8.6e-06 (inactive)	0.00516 (inactive)	17.3% (inactive)	6.78% (inactive)	–
O=C(Cn1nc(Cc2cccnc2)c2ccccc2c1=O)Nc1ccc2c(c1)OCO2	576	3% (inactive)	22.2% (inactive)	109%	-9.3% (inactive)	98.3%	-0.55 (inactive)	-3.9e-05 (inactive)	0.00644 (inactive)	10.9% (inactive)	18.1% (inactive)	–
CC1CCN(c2oc(-c3cccc4ccccc34)nc2C#N)CC1	610	-8.2% (inactive)	1.2% (inactive)	102%	-112% (inactive)	101%	-0.0453 (active)	-6.6e-07 (inactive)	0.00364 (inactive)	-40.5% (inactive)	-95.3% (inactive)	–
COc1ccc(-c2noc(CSc3nc4ccccc4c(=O)n3-c3ccccc3)n2)cc1OC	498	-1.8% (inactive)	12.7% (inactive)	96.7%	-114% (inactive)	128%	-0.412 (inactive)	-4.5e-05 (inactive)	0.0108 (active)	23.5% (inactive)	26.1% (inactive)	inactive
Cc1cc(C(=O)CSCCCn2c(=O)[nH]c3ccccc32)c(C)n1C	494	-3.3% (inactive)	28.4% (inactive)	84.7%	-68.3% (inactive)	113%	-0.604 (inactive)	-9.1e-06 (inactive)	0.00689 (inactive)	-10.6% (inactive)	-5.21% (inactive)	–
Clc1c(CSc2nc3ccccc3o2)nc2sccn12	651	7.3% (inactive)	7.5% (inactive)	99.8%	-149% (inactive)	89.3%	-0.507 (inactive)	-4.4e-05 (inactive)	0.00562 (inactive)	-56.6% (inactive)	-207% (inactive)	–
Cc1ccc(Cl)cc1N1CCN(C(=O)c2cn(C)c(=O)c3c2c2ccccc2n3C)CC1	270	-3.3% (inactive)	17.2% (inactive)	8%	-33.6% (inactive)	114%	-0.352 (inactive)	-2e-05 (inactive)	0.00673 (inactive)	16.1% (inactive)	28% (inactive)	inactive
O=C(O)c1ccc2noc(-c3ccccc3)c2c1	755	-8.7% (inactive)	16.9% (inactive)	103%	-15% (inactive)	123%	-0.378 (inactive)	-3.4e-05 (inactive)	0.00344 (inactive)	-20.8% (inactive)	-49.6% (inactive)	–
COC(=O)c1ccccc1NC(=O)CN1CCC(n2nnc3cc(F)ccc32)CC1	488	6% (inactive)	-5.5% (inactive)	103%	35% (inactive)	91.3%	-0.453 (inactive)	-4.1e-05 (inactive)	0.00532 (inactive)	15.8% (inactive)	25.9% (inactive)	inactive
COc1ccc2c3c(c(=O)oc2c1OCC(N)=O)CCCC3	609	-3.8% (inactive)	-17.4% (inactive)	111%	-29.2% (inactive)	102%	-0.0534 (active)	-8.5e-06 (inactive)	0.00487 (inactive)	14% (inactive)	2.31% (inactive)	inactive
O=C(CSc1n[nH]c(=O)[nH]c1=O)c1ccccc1	486	-5.6% (inactive)	6.7% (inactive)	82%	-33.2% (inactive)	99.8%	-0.34 (inactive)	-4e-05 (inactive)	0.00685 (inactive)	1.37% (inactive)	0.379% (inactive)	inactive
Cc1ccc2nc3c(cc2c1)CN(Cc1ccco1)C(=NCC1CCCO1)S3 (stereo not given)	543	0.7% (inactive)	28.7% (inactive)	82.4%	-2.1% (inactive)	106%	-0.372 (inactive)	-6.6e-05 (inactive)	0.00724 (inactive)	13.9% (inactive)	11.5% (inactive)	inactive
CCOC(=O)c1c(C)oc2ccc(NS(=O)(=O)c3ccc4c5c(cccc35)C(=O)N4)cc12	429	6.5% (inactive)	-5.8% (inactive)	99%	-185% (inactive)	114%	-0.223 (inactive)	-1.1e-05 (inactive)	0.00563 (inactive)	21.2% (inactive)	2.01% (inactive)	inactive
Cc1nc2ccccc2nc1OCC(=O)Nc1cc(C(F)(F)F)ccc1N1CCOCC1	410	-5.6% (inactive)	19.2% (inactive)	85.4%	80.7% (active)	113%	-0.429 (inactive)	-3e-05 (inactive)	0.00495 (inactive)	12.4% (inactive)	8.99% (inactive)	inactive
